Measurements published in ChEMBL document CHEMBL1123757, “Selective thromboxane synthetase inhibitors and antihypertensive agents. New derivatives of 4-hydrazino-5H-pyridazino[4,5-b]indole, 4-hydrazinopyridazino[4,5-a]indole, and related compounds” (J Med Chem, 1987).

Experiments:
Rattus norvegicus [1] = assay: Antihypertensive activity in spontaneously hypertensive rats (SHR) measured by percentage fall in cardiac rhythm (CR) at 25 mg/kg administered perorally at 3 h; format: functional, Heart; details: route oral
In short: (§1)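 Conscious SHR (Okamoto strain), 8 weeks old, male and female, 300–350 g, systolic BP ≥190 mmHg, CR 400–650 beats/min. Given ip or po at 2.5 mL/kg in normal saline or saline with 0.2% (carboxymethyl)cellulose and 1.0% Tween 80. Tail AP and CR recorded by mechanical transduction at 1, 3, 5 and 24 h, five animals per dose. Effect expressed as % fall versus control.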

Rattus norvegicus [2] = assay: Antihypertensive activity in spontaneously hypertensive rats (SHR) measured by percentage fall in cardiac rhythm (CR) at 25 mg/kg administered intraperitoneally at 3 h; format: functional, Heart; details: route intraperitoneal
In short: (§2)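 Unanesthetized Okamoto-strain SHR, male and female, 8 weeks old, 300–350 g, systolic pressure ≥190 mmHg, heart rate 400–650 beats/min; five animals per dose. Given ip at 2.5 mL/kg, dissolved or suspended in normal saline or saline with 0.2% (carboxymethyl)cellulose and 1.0% Tween 80. Tail AP and CR recorded by mechanical transduction at set times; reported as percentage fall from control.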

Rattus norvegicus [3] = assay: Antihypertensive activity in spontaneously hypertensive rats (SHR) measured by percentage fall in arterial pressure (AP) at 25 mg/kg administered perorally at 3 h; format: functional, Artery; details: route oral
In short: (§3)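 Oral dosing at 2.5 mL/kg to unanesthetized male and female Okamoto-strain SHR (8 weeks old, 300–350 g, systolic pressure ≥190 mmHg, heart rate 400–650 beats/min), five per dose. Vehicle was normal saline or saline with 0.2% (carboxymethyl)cellulose and 1.0% Tween 80. AP measured on the tail by mechanical transduction at set times; expressed as percentage fall from control.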

Rattus norvegicus [4] = assay: Antihypertensive activity in spontaneously hypertensive rats (SHR) measured by percentage fall in arterial pressure (AP) at 5 mg/kg administered intraperitoneally at 5 h; format: functional, Artery; details: route intraperitoneal; in short: as §2
Rattus norvegicus [5] = assay: Antihypertensive activity in spontaneously hypertensive rats (SHR) measured by percentage fall in cardiac rhythm (CR) at 5 mg/kg administered intraperitoneally at 5 h; format: functional, Heart; details: route intraperitoneal; in short: as §1
Rattus norvegicus [6] = assay: Antihypertensive activity in spontaneously hypertensive rats (SHR) measured by percentage fall in cardiac rhythm (CR) at 5 mg/kg administered intraperitoneally at 3 h; format: functional, Heart; details: route intraperitoneal; in short: as §1
Rattus norvegicus [7] = assay: Antihypertensive activity in spontaneously hypertensive rats (SHR) measured by percentage fall in arterial pressure (AP) at 25 mg/kg administered perorally at 5 h; format: functional, Artery; details: route oral; in short: as §3
Rattus norvegicus [8] = assay: Antihypertensive activity in spontaneously hypertensive rats (SHR) measured by percentage fall in cardiac rhythm (CR) at 5 mg/kg administered intraperitoneally at 1 h; format: functional, Heart; details: route intraperitoneal; in short: as §1
Rattus norvegicus [9] = assay: Antihypertensive activity in spontaneously hypertensive rats (SHR) measured by percentage fall in arterial pressure (AP) at 25 mg/kg administered intraperitoneally at 3 h; format: functional, Artery; details: route intraperitoneal; in short: as §2
Rattus norvegicus [10] = assay: Antihypertensive activity in spontaneously hypertensive rats (SHR) measured by percentage fall in arterial pressure (AP) at 1 mg/kg administered intraperitoneally at 3 h; format: functional, Artery; details: route intraperitoneal; in short: as §2
Rattus norvegicus [11] = assay: Antihypertensive activity in spontaneously hypertensive rats (SHR) measured by percentage fall in arterial pressure (AP) at 5 mg/kg administered intraperitoneally at 24 h; format: functional, Artery; details: route intraperitoneal; in short: as §2
Rattus norvegicus [12] = assay: Antihypertensive activity in spontaneously hypertensive rats (SHR) measured by percentage fall in cardiac rhythm (CR) at 1 mg/kg administered intraperitoneally at 1 h; format: functional, Heart; details: route intraperitoneal; in short: as §2
Rattus norvegicus [13] = assay: Antihypertensive activity in spontaneously hypertensive rats (SHR) measured by percentage fall in arterial pressure (AP) at 25 mg/kg administered intraperitoneally at 1 h; format: functional, Artery; details: route intraperitoneal; in short: as §2
Rattus norvegicus [14] = assay: Antihypertensive activity in spontaneously hypertensive rats (SHR) measured by percentage fall in arterial pressure (AP) at 25 mg/kg administered intraperitoneally at 24 h; format: functional, Artery; details: route intraperitoneal; in short: as §2
Rattus norvegicus [15] = assay: Antihypertensive activity in spontaneously hypertensive rats (SHR) measured by percentage fall in cardiac rhythm (CR) at 25 mg/kg administered intraperitoneally at 24 h; format: functional, Heart; details: route intraperitoneal; in short: as §2
Rattus norvegicus [16] = assay: Antihypertensive activity in spontaneously hypertensive rats (SHR) measured by percentage fall in cardiac rhythm (CR) at 25 mg/kg administered perorally at 1 h; format: functional, Heart; details: route oral; in short: as §1
Rattus norvegicus [17] = assay: Antihypertensive activity in spontaneously hypertensive rats (SHR) measured by percentage fall in cardiac rhythm (CR) at 25 mg/kg administered perorally at 5 h; format: functional, Heart; details: route oral; in short: as §1
Rattus norvegicus [18] = assay: Antihypertensive activity in spontaneously hypertensive rats (SHR) measured by percentage fall in arterial pressure (AP) at 25 mg/kg administered perorally at 1 h; format: functional, Artery; details: route oral; in short: as §3
Rattus norvegicus [19] = assay: Antihypertensive activity in spontaneously hypertensive rats (SHR) measured by percentage fall in cardiac rhythm (CR) at 1 mg/kg administered intraperitoneally at 5 h; format: functional, Heart; details: route intraperitoneal; in short: as §2
Rattus norvegicus [20] = assay: Antihypertensive activity in spontaneously hypertensive rats (SHR) measured by percentage fall in arterial pressure (AP) at 25 mg/kg administered intraperitoneally at 5 h; format: functional, Artery; details: route intraperitoneal; in short: as §2
Rattus norvegicus [21] = assay: Antihypertensive activity in spontaneously hypertensive rats (SHR) measured by percentage fall in arterial pressure (AP) at 5 mg/kg administered intraperitoneally at 3 h; format: functional, Artery; details: route intraperitoneal; in short: as §2
Rattus norvegicus [22] = assay: Antihypertensive activity in spontaneously hypertensive rats (SHR) measured by percentage fall in cardiac rhythm (CR) at 25 mg/kg administered intraperitoneally at 1 h; format: functional, Heart; details: route intraperitoneal; in short: as §2
Rattus norvegicus [23] = assay: Antihypertensive activity in spontaneously hypertensive rats (SHR) measured by percentage fall in cardiac rhythm (CR) at 5 mg/kg administered intraperitoneally at 24 h; format: functional, Heart; details: route intraperitoneal; in short: as §1
Rattus norvegicus [24] = assay: Antihypertensive activity in spontaneously hypertensive rats (SHR) measured by percentage fall in cardiac rhythm (CR) at 25 mg/kg administered intraperitoneally at 5 h; format: functional, Heart; details: route intraperitoneal; in short: as §1
Rattus norvegicus [25] = assay: Antihypertensive activity in spontaneously hypertensive rats (SHR) measured by percentage fall in cardiac rhythm (CR) at 1 mg/kg administered intraperitoneally at 3 h; format: functional, Heart; details: route intraperitoneal; in short: as §2
Rattus norvegicus [26] = assay: Antihypertensive activity in spontaneously hypertensive rats (SHR) measured by percentage fall in arterial pressure (AP) at 5 mg/kg administered intraperitoneally at 1 h; format: functional, Artery; details: route intraperitoneal; in short: as §2

Q: Br.Br.NNc1[nH]ncc2c3cc(O)ccc3nc1-2 was tested. Which “Decrease in CR” value (Rattus norvegicus [1]) did it give?
A: 24%

Q: And the “Decrease in CR” value (Rattus norvegicus [2])?
A: 16%

Q: What about the “Decrease in AP” value (Rattus norvegicus [3]) of the same molecule?
A: 27%

Q: What about the “Decrease in AP” value (Rattus norvegicus [4]) of the same molecule?
A: 10%

Q: What about the “Decrease in CR” value (Rattus norvegicus [5]) of the same molecule?
A: 24%

Q: And the “Decrease in CR” value (Rattus norvegicus [6])?
A: 30%

Q: What about the “Decrease in AP” value (Rattus norvegicus [7]) of the same molecule?
A: 8%

Q: And the “Decrease in CR” value (Rattus norvegicus [8])?
A: 64%

Q: What about the “Decrease in AP” value (Rattus norvegicus [9]) of the same molecule?
A: 67%

Q: And the “Decrease in AP” value (Rattus norvegicus [10])?
A: -6%

Q: And the “Decrease in AP” value (Rattus norvegicus [11])?
A: 6%

Q: And the “Decrease in CR” value (Rattus norvegicus [12])?
A: 22%

Q: And the “Decrease in AP” value (Rattus norvegicus [13])?
A: 70%

Q: What about the “Decrease in AP” value (Rattus norvegicus [14]) of the same molecule?
A: 28%

Q: And the “Decrease in CR” value (Rattus norvegicus [15])?
A: 18%

Q: What about the “Decrease in CR” value (Rattus norvegicus [16]) of the same molecule?
A: 17%

Q: And the “Decrease in CR” value (Rattus norvegicus [17])?
A: 8%

Q: What about the “Decrease in AP” value (Rattus norvegicus [18]) of the same molecule?
A: 29%

Q: What about the “Decrease in CR” value (Rattus norvegicus [19]) of the same molecule?
A: 19%

Q: What about the “Decrease in AP” value (Rattus norvegicus [20]) of the same molecule?
A: 63%

Q: What about the “Decrease in AP” value (Rattus norvegicus [21]) of the same molecule?
A: 16%

Q: What about the “Decrease in CR” value (Rattus norvegicus [22]) of the same molecule?
A: 19%

Q: What about the “Decrease in CR” value (Rattus norvegicus [23]) of the same molecule?
A: 28%

Q: And the “Decrease in CR” value (Rattus norvegicus [24])?
A: 44%

Q: What about the “Decrease in CR” value (Rattus norvegicus [25]) of the same molecule?
A: 13%

Q: And the “Decrease in AP” value (Rattus norvegicus [26])?
A: 27%
